Experimental data taken from ChEMBL document CHEMBL1122544, “Azasteroids as inhibitors of rat prostatic 5 alpha-reductase” (J Med Chem, 1984).

Molecular target: T1, 3-oxo-5-alpha-steroid 4-dehydrogenase 1 (Rattus norvegicus) (UniProt P24008)
T1 sequence (whole entry): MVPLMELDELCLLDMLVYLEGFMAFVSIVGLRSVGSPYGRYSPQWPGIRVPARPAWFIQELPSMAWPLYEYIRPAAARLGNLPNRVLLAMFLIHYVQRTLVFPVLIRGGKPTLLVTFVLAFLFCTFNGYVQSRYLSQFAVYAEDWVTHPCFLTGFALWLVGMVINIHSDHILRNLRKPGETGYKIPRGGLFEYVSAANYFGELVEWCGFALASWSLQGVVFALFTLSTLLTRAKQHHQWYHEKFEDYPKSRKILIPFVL
Assay: In vitro inhibitory activity against rat prostatic 5-alpha-reductase (150 ng/tube)
Summary of the method: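 Rat prostatic enzyme preparation incubated with radioactive T and excess NADPH in 0.21 mL medium; 150 ng steroid per incubation (approx. 2 μM). Read-out is percent prevention of [³H]T conversion to [³H]DHT vs. control incubation without inhibitor. Duplicate assays, progesterone (150 ng) or a reference azasteroid (25 ng) as positive controls; most values single, separate determinations, approximate.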

CC(=O)O[C@H]1CCC2C3CC[C@H]4CNC(=O)CCC4(C)C3CCC21C (some centres not stated) and CC(=O)O[C@H]1CCC2C3CC[C@H]4CNC(=O)CC4(C)C3CCC21C (some centres not stated) are the same in inhibition: 0% for the first, 0% for the second.

Compared with CC12CCNC(=O)C1CCC1C2CCC2(C)C1CC[C@@H]2O (some centres not stated), CC12CCC(=O)NC1CCC1C2CCC2(C)C1CC[C@@H]2O (some centres not stated) is higher in inhibition: 0% for the first, 57% for the second.

Going from CCN(CC)C(=O)C[C@H]1CC[C@H]2[C@@H]3CCC4N(C)C(=O)CC[C@]4(C)[C@H]3CC[C@]12C (some centres not stated) to CCN(CC)C(=O)[C@H]1CC[C@H]2[C@@H]3CC[C@@H]4N(C)C(=O)CC[C@]4(C)[C@H]3CC[C@]12C, the inhibition falls from 97% to 7%.

Going from COC(=O)[C@H]1CCC2C3CC[C@H]4CC(=O)OCC4(C)C3CCC21C (some centres not stated) to COC(=O)[C@H]1CCC2C3CCC4N(C)C(=O)CCC4(C)C3CCC21C (some centres not stated), the inhibition rises from 0% to 96%.

Going from CCN(CC)C(=O)[C@H]1CCC2C3CCC4N(C)/C(=N\C)CCC4(C)C3CCC21C (some centres not stated) to CCN(CC)C(=O)[C@H]1CCC2C3CCC4N(C)/C(=N/O)CCC4(C)C3CCC21C (some centres not stated), the inhibition rises from 49% to 77%.

First: CC(=O)[C@H]1CC[C@H]2[C@@H]3CC[C@H]4CS(=O)(=O)C[C@]4(C)[C@H]3CC[C@]12C (stereo in doubt; 43)
Second: CC(=O)[C@H]1CCC2C3CCC4NC(=O)CCC4(C)C3CCC21C (some centres not stated)
The inhibition of the first is lower: 13% for the first, 100% for the second.

Compared with CCN(CC)C(=O)[C@H]1CCC2C3CCC4N(C)C(=N)CCC4(C)C3CCC21C (some centres not stated), CCN(CC)C(=O)[C@H]1CC[C@H]2[C@@H]3CC[C@H]4N(C)C(=O)CC[C@]4(C)[C@H]3CC[C@]12C is higher in inhibition: 22% for the first, 99% for the second.

First: CN1C(=O)CCC2(C)C3CCC4(C)C(CC[C@@H]4CN)C3CCC12 (some centres not stated)
Second: CN1C(=O)CC[C@@]2(C)C1CC[C@H]1[C@@H]3CC[C@H](O)[C@@]3(C)CC[C@@H]12 (some centres not stated)
The inhibition of the first is higher: 80% for the first, 72% for the second.

Going from CCN(CC)C(=O)[C@H]1CCC2C3CC[C@H]4N(C)C(=O)[C@@H](C)CC4(C)C3CCC21C (some centres not stated) to CCN(CC)C(=O)[C@H]1CCC2C3CC[C@H]4N(C)C(=O)[C@H](O)CC4(C)C3CCC21C (some centres not stated), the inhibition falls from 99% to 46%.

Compared with CCN(CC)C(=O)[C@H]1CCC2C3CCC4N(C)CCCC4(C)C3CCC21C (some centres not stated), CCN(CC)C(=O)[C@H]1CCC2C3CCC4N(C)C(=S)CCC4(C)C3CCC21C (some centres not stated) is higher in inhibition: 44% for the first, 50% for the second.

First: CCOC(=O)C[C@H]1CC[C@H]2[C@@H]3CC[C@H]4N(C)C(=O)CC[C@]4(C)[C@H]3CC[C@]12C
Second: CCNC(=O)[C@H]1CCC2C3CCC4N(C)C(=O)CCC4(C)C3CCC21C (some centres not stated)
The inhibition of the first is higher: 88% for the first, 83% for the second.

Compared with CC(=O)[C@H]1CC[C@H]2[C@@H]3CC[C@H]4CS(=O)(=O)C[C@]4(C)[C@H]3CC[C@]12C (stereo in doubt; 44), CC(=O)[C@H]1CCC2C3CCC4N(C)C(=O)CCC4(C)C3CCC21C (some centres not stated) is higher in inhibition: 13% for the first, 100% for the second.

Going from CCN(CC)C(=O)[C@H]1CCC2C3CCC4N(NC)C(=O)CCC4(C)C3CCC21C (some centres not stated) to CCN(CC)C(=O)[C@H]1CCC2C3CCC4N(CCO)C(=O)CCC4(C)C3CCC21C (some centres not stated), the inhibition falls from 24% to 0%.

First: CCN(CC)C(=O)[C@H]1CC[C@H]2[C@@H]3CC[C@@H]4NC(=O)CC[C@]4(C)[C@H]3CC[C@]12C
Second: CCN(CC)C(=O)[C@H]1CC[C@H]2[C@@H]3CC[C@H]4NC(=O)C=C[C@]4(C)[C@H]3CC[C@]12C
The inhibition of the first is higher: 95% for the first, 74% for the second.

First: CC(=O)O[C@H]1CCC2C3CC[C@H]4CN(C(C)=O)CCC4(C)C3CCC21C (some centres not stated)
Second: CC(=O)O[C@H]1CCC2C3CC[C@H]4CC(=O)NCCC4(C)C3CCC21C (some centres not stated)
The inhibition of the first is higher: 33% for the first, 0% for the second.

Compared with CC(C)N(C(=O)[C@H]1CC[C@H]2[C@@H]3CCC4N(C)C(=O)CC[C@]4(C)[C@H]3CC[C@]12C)C(C)C (some centres not stated), CN1C(=O)CC[C@@]2(C)C1CC[C@H]1[C@@H]3CC[C@H](C(=O)O)[C@@]3(C)CC[C@@H]12 (some centres not stated) is lower in inhibition: 100% for the first, 90% for the second.

Compared with CCN(CC)C(=O)/C=C1\CC[C@H]2[C@@H]3CCC4N(C)C(=O)CC[C@]4(C)[C@H]3CC[C@]12C (some centres not stated), CN1C(=O)CCC2(C)C3CCC4(C)/C(=C/C(=O)O)CCC4C3CCC12 (configuration not stated) is lower in inhibition: 100% for the first, 92% for the second.

Going from CC(C(=O)O)[C@H]1CC[C@H]2[C@@H]3CCC4N(C)C(=O)CC[C@]4(C)[C@H]3CC[C@]12C (some centres not stated) to CC(O)[C@H]1CC[C@H]2[C@@H]3CCC4N(C)C(=O)CC[C@]4(C)[C@H]3CC[C@]12C (some centres not stated), the inhibition rises from 96% to 100%.

First: CN1C(=O)CC[C@@]2(C)C1CC[C@@H]1[C@@H]2CC[C@@]2(C)[C@H]1CC[C@@]21CCCO1 (some centres not stated)
Second: CCN1C(=O)CC[C@@]2(C)C1CC[C@@H]1[C@@H]2CC[C@@]2(C)[C@H]1CC[C@@]21CCCO1 (some centres not stated)
The inhibition of the first is higher: 81% for the first, 27% for the second.

Compared with CC(=O)N[C@@H]1CC[C@H]2[C@@H]3CCC4N(C)C(=O)CC[C@]4(C)[C@H]3CC[C@]12C (some centres not stated), CC(=O)N[C@H]1CCC2C3CCC4N(C)C(=O)CCC4(C)C3CCC21C (some centres not stated) is lower in inhibition: 87% for the first, 76% for the second.

Going from CCN(CC)C(=O)[C@H]1CCC2C3CCC4N(C)C(=O)/C(=C/O)CC4(C)C3CCC21C (some centres not stated) to CCN(CC)C(=O)[C@H]1CCC2C3CCC4N(C)C(=O)C(=O)CC4(C)C3CCC21C (some centres not stated), the inhibition rises from 48% to 78%.

Going from CN1C(=O)CCC2(C)C1=CCC1C2CCC2(C)C1CC[C@@H]2O (some centres not stated) to CN1C(=O)CCC2C3CCC4(C)C(CC[C@@H]4O)C3CCC21 (some centres not stated), the inhibition rises from 36% to 81%.

First: CCN(CC)C(=O)[C@H]1CC[C@H]2[C@@H]3CC[C@H]4N(C)C(=O)C=C[C@]4(C)[C@H]3CC[C@]12C
Second: CCN(CC)C(=O)[C@H]1CCC2C3CCC4N(C)C(=O)CC4(C)C3CCC21C (some centres not stated)
The inhibition of the first is higher: 63% for the first, 7% for the second.

Going from CC(=O)O[C@H]1CCC2C3CC[C@H]4CC(=O)NCC4(C)C3CCC21C (some centres not stated) to CC(=O)O[C@H]1CCC2C3CC[C@H]4NC(=O)CCCC4(C)C3CCC21C (some centres not stated), the inhibition rises from 35% to 94%.

Going from CCN(CC)C(=O)CCC(C)[C@H]1CC[C@H]2[C@@H]3CCC4N(C)C(=O)CC[C@]4(C)[C@H]3CC[C@]12C (some centres not stated) to CCN(CC)C(=O)C(C)[C@H]1CC[C@H]2[C@@H]3CCC4N(C)C(=O)CC[C@]4(C)[C@H]3CC[C@]12C (some centres not stated), the inhibition falls from 100% to 83%.

Going from CCCCCCCCCC[C@H]1CCC2C3CCC4N(C)C(=O)CCC4(C)C3CCC21C (some centres not stated) to CCCCCCCCNC(=O)[C@H]1CCC2C3CCC4N(C)C(=O)CCC4(C)C3CCC21C (some centres not stated), the inhibition rises from 7% to 100%.

Going from CCN(CC)C(=O)[C@H]1CCC2C3CCC4N(c5ccccc5)C(=O)CCC4(C)C3CCC21C (some centres not stated) to CCN(CC)C(=O)[C@H]1CCC2C3CCC4N(C)C(=O)C5OC5C4(C)C3CCC21C (some centres not stated), the inhibition rises from 5% to 19%.

Compared with CN1C(=O)CCC2(C)C3CCC4(C)C(CC[C@@H]4C(N)=O)C3CCC12 (some centres not stated), CC(CO)[C@H]1CC[C@H]2[C@@H]3CCC4N(C)C(=O)CC[C@]4(C)[C@H]3CC[C@]12C (some centres not stated) is higher in inhibition: 91% for the first, 100% for the second.

Compared with CC(CCC(=O)O)[C@H]1CC[C@H]2[C@@H]3CCC4N(C)C(=O)CC[C@]4(C)[C@H]3CC[C@]12C (some centres not stated), COC(=O)CCC(C)[C@H]1CC[C@H]2[C@@H]3CCC4N(C)C(=O)CC[C@]4(C)[C@H]3CC[C@]12C (some centres not stated) is lower in inhibition: 88% for the first, 84% for the second.

Going from CC(=O)[C@H]1CC[C@H]2[C@@H]3CC[C@H]4CS(=O)(=O)C[C@]4(C)[C@H]3CC[C@]12C (stereo in doubt; 42) to CC(O)[C@@]1(O)CC[C@H]2[C@@H]3CCC4N(C)C(=O)CC[C@]4(C)[C@H]3CC[C@@]21C (some centres not stated), the inhibition rises from 13% to 100%.

Compared with C[C@]12CCC(=O)NC1CC[C@@H]1[C@@H]2CC[C@@]2(C)[C@H]1CC[C@@]21CCCO1 (some centres not stated), CC12COC(=O)C=C1CCC1C2CCC2(C)C1CC[C@]2(C)O (some centres not stated) is lower in inhibition: 68% for the first, 8% for the second.
